Assay results reported in ChEMBL document CHEMBL1138199, “Identification of compounds with anti-West Nile Virus activity” (J Med Chem, 2006).

What was measured:
[1] = test system: West Nile virus; assay: Inhibition of West Nile viral Rluc-Neo-Rep in BHK21 cell line; type: functional, organism-based; conditions: BHK-21
Summary of the method: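 BHK-21 cell line stably carrying Rluc-Neo-Rep replicon; inhibition read as suppression of Renilla luciferase signal. Initial screen at 30 µM, 1% DMSO final; EC50 (µM) then determined.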

[2] = test system: BHK-21; assay: Cytotoxicity against BHK21 cell line by MTT assay; type: functional; conditions: Mesocricetus auratus
Summary of the method: (§1)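 MTT cytotoxicity assay run in BHK-21 and Vero cells on compounds giving >50% Rluc inhibition in the primary screens; CC50 reported in µM.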

[3] = Therapeutic index (CC50/EC50) in BHK21 cells; type: cell-based, BHK-21; conditions: hamster, read-out: Ratio CC50/EC50
Summary of the method: (§2)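 TI computed as CC50/EC50, using MTT CC50 and replicon EC50 in BHK-21 cells, or MTT CC50 and Rluc-FL-WNV EC50 in Vero cells.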

[4] = test system: West Nile virus; assay: Inhibition of Rluc-FL-WNV replicon in Vero cells; type: functional, organism-based
Summary of the method: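 Vero cells infected with full-length WNV carrying Renilla luciferase reporter (Rluc-FL-WNV), covering entry, replication and assembly; inhibition read as suppression of luciferase signal. Compounds first screened at 30 µM in 1% DMSO final, then EC50 (µM) determined.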

[5] = test system: Vero; assay: Cytotoxicity against Vero cells by MTT assay; type: functional; conditions: Chlorocebus sabaeus; summary of the method: as §1
[6] = Therapeutic index (CC50/EC50) in Vero cells; type: cell-based; conditions: monkey, read-out: Ratio CC50/EC50; summary of the method: as §2
[7] = test system: BHK-21; assay: Inhibition of West Nile virus VLP replicon in BHK21 cell line; type: functional, cell-based; conditions: Mesocricetus auratus
Summary of the method: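 Naive BHK-21 cells infected with virus-like particles, made by expressing WNV structural proteins in cells carrying the Rluc-Neo-Rep replicon, which package replicon RNA. This captures entry and replication but not assembly. Inhibition is read as suppression of Renilla luciferase signal. Compounds were given in 1% DMSO final, and EC50 is in µM.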

[8] = test system: Vero; assay: Inhibition of West Nile viral Rluc-Neo-Rep in Vero cells; type: functional, cell-based; conditions: Chlorocebus sabaeus
Summary of the method: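 Vero cells containing the Rluc-Neo-Rep replicon, used to check cell-line dependence; inhibition measured as suppression of Renilla luciferase signal, EC50 in µM.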

[9] = test system: West Nile virus; assay: Activity against West Nile virus RlucRep RNA translation in BHK21 cells at 100 uM, 2 hr post transfection; type: functional, BHK-21
Summary of the method: (§3)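 BHK cells transfected with WN RlucRep RNA (transient replicon), incubated with compound at 33 or 100 µM; luciferase read at 2, 4 and 72 h post-transfection. 2 and 4 h signals report viral translation, 72 h reports RNA synthesis. Activity given as percent of luciferase signal versus mock-treated transfection; average of two to three experiments.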

[10] = test system: West Nile virus; assay: Activity against West Nile virus RlucRep RNA translation in BHK21 cells at 33 uM, 4 h post transfection; type: functional, BHK-21; summary of the method: as §3
[11] = test system: West Nile virus; assay: Activity against West Nile virus RlucRep RNA translation in BHK21 cells at 100 uM, 4 hr post transfection; type: functional, BHK-21; summary of the method: as §3
[12] = test system: West Nile virus; assay: Activity against West Nile virus RlucRep RNA synthesis in BHK21 cells at 33 uM, 72 hr post transfection; type: functional, BHK-21; summary of the method: as §3
[13] = test system: West Nile virus; assay: Activity against West Nile virus RlucRep RNA synthesis in BHK21 cells at 100 uM, 72 h post transfection; type: functional, BHK-21; summary of the method: as §3
[14] = test system: West Nile virus; assay: Activity against West Nile virus RlucRep RNA translation in BHK21 cells at 33 uM, 2 hr post transfection; type: functional, BHK-21; summary of the method: as §3
[15] = test system: West Nile virus; assay: Inhibition of West Nile virus in vero cells at 11 uM; values are per cent of control
[16] = test system: West Nile virus; assay: Inhibition of West Nile virus in Vero cells at 33 uM; values are per cent of control
[17] = test system: West Nile virus; assay: Inhibition of West Nile virus in Vero cells at 0.4 uM; values are per cent of control
[18] = test system: West Nile virus; assay: Inhibition of West Nile virus in Vero cells at 1.2 uM; values are per cent of control
[19] = test system: West Nile virus; assay: Inhibition of West Nile virus in Vero cells at 3.7 uM; values are per cent of control
[20] = test system: West Nile virus; assay: Inhibition of West Nile virus in Vero cells at 100 uM; values are per cent of control

## O=C(c1ccccc1)N1N=C(c2cccs2)CC1c1ccc(Cl)cc1 (configuration not stated)
[1]
  EC50: 17 µM
[2]
  CC50: > 300 µM
[3]
  selectivity ratio: > 18
[4]
  EC50: 23 µM
[5]
  CC50: > 300 µM
[6]
  selectivity ratio: > 13
[7]
  EC50: 15 µM
[8]
  EC50: 15 µM

## CN1CCN(c2cc(-c3ccc(C(C)(C)C)cc3)nc3ccccc23)CC1
[1]
  EC50: 14.5 µM
[2]
  CC50: 50 µM
[3]
  selectivity ratio: 3.4
[4]
  EC50: 15 µM
[5]
  CC50: 20 µM
[6]
  selectivity ratio: 1.3
[7]
  EC50: 8 µM

## O=C(Cc1ccc(Cl)cc1)N1N=C(c2cccs2)CC1c1ccc([N+](=O)[O-])cc1 (configuration not stated)
[1]
  EC50: 11 µM
[9]
  Activity: 81%
[10]
  Activity: 92%
[11]
  Activity: 93%
[12]
  Activity: 12%
[13]
  Activity: 16%
[2]
  CC50: > 300 µM
[3]
  selectivity ratio: > 27
[4]
  EC50: 25 µM
[5]
  CC50: > 300 µM
[6]
  selectivity ratio: > 12
[7]
  EC50: 8 µM
[8]
  EC50: 7 µM
[14]
  Activity: 80%
[15]
  remaining activity at 11 µM: 55%
[16]
  remaining activity at 33 µM: 23%
[17]
  remaining activity at 0.4 µM: 100%
[18]
  remaining activity at 1.2 µM: 92%
[19]
  remaining activity at 3.7 µM: 90%
[20]
  remaining activity at 100 µM: 23%

## CN1CCN(c2cc(-c3ccc(C(C)(C)C)cc3)c3ccccc3n2)CC1
[1]
  EC50: 17 µM
[2]
  CC50: 110 µM
[3]
  selectivity ratio: 6.5
[4]
  EC50: 30 µM
[5]
  CC50: 25 µM
[6]
  selectivity ratio: 0.8
[7]
  EC50: 20 µM

## CN1CCN(Cc2ccc3c(c2)Oc2ccccc2C3O)CC1 (configuration not stated)
[1]
  EC50: 13.5 µM
[2]
  CC50: 325 µM
[3]
  selectivity ratio: 24
[4]
  EC50: 10 µM
[5]
  CC50: 50 µM
[6]
  selectivity ratio: 5
[7]
  EC50: 4 µM

## COc1c(C)c2c(c(O)c1C/C=C(\C)CCC(=O)O)C(=O)OC2 [MYCOPHENOLIC ACID]
[1]
  EC50: 1.4 µM
[4]
  EC50: 0.04 µM
[7]
  EC50: 0.04 µM
[8]
  EC50: 0.08 µM

## NC(=O)c1ncn([C@@H]2O[C@H](CO)[C@@H](O)[C@H]2O)n1 [RIBAVIRIN]
[1]
  EC50: 18 µM
[4]
  EC50: 30 µM
[7]
  EC50: 1.1 µM
[8]
  EC50: 119 µM
